Published values pooled from the literature.
Each line is one published result; the experiments were not run side by side.
Target: Mitogen-activated protein kinase kinase kinase 5 (MAP3K5, Homo sapiens, UniProt Q99683)
Residues used in one study (Q99683 1-1374): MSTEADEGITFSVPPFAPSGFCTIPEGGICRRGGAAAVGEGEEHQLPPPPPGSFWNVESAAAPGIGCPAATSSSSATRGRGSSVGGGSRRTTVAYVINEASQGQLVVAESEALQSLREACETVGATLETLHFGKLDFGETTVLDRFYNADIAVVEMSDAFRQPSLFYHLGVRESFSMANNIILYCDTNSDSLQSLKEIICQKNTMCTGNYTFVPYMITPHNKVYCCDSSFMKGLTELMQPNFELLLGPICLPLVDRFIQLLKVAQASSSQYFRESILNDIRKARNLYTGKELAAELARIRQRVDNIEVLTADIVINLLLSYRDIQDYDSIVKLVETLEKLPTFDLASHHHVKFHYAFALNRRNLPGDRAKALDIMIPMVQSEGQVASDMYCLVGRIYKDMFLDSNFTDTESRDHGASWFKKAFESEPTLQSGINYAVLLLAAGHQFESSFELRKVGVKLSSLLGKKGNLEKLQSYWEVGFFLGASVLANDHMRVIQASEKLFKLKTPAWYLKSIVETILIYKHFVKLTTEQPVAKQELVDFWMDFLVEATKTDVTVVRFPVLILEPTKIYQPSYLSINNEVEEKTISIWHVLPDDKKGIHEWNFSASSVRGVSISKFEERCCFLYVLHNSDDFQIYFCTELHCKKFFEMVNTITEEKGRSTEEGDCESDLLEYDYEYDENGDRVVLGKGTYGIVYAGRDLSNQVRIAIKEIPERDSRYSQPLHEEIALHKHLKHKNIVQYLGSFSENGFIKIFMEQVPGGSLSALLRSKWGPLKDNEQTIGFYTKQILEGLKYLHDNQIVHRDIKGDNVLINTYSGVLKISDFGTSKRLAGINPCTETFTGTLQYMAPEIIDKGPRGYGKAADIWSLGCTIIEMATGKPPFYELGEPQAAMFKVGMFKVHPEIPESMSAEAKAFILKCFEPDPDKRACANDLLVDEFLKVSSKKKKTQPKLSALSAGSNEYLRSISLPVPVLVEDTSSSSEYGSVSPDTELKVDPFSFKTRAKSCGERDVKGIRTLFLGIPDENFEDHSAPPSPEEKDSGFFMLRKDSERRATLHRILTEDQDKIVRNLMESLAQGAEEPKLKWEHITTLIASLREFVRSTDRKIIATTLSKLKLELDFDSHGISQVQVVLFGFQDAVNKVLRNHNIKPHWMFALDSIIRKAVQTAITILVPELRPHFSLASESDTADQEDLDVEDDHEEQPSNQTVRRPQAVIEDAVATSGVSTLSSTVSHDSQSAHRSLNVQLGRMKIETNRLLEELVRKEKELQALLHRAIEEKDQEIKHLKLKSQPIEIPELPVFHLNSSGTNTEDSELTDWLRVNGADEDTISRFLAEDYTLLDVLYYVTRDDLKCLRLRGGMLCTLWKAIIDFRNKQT

| Compound | test | setting | measurement | value |
| --- | --- | --- | --- | --- |
| C=CC(=O)N1CCC[C@@H](n2nc(-c3ccc(Oc4ccccc4)cc3)c3c(N)ncnc32)C1 | enzyme activity, inhibitor | 1 µM | inhibition | 10% |
| COc1ccc2oc(-c3ccc4nc(N)oc4c3)c/c(=N\c3ccccc3NC(=O)CCN)c2c1 | binding | 1 µM | remaining binding | 100% |
| Cc1ccc(NC(=O)c2ccnc(C(F)(F)F)c2)cc1-c1cc(OCCO)nc(N2CCOCC2)c1 | binding | 1 µM | remaining binding | 92% |
| CCCCC(=O)Nc1ccc(-c2ccc3ncn(CCC)c(=O)c3c2)cn1 | binding, competition with immobilised ligand | 0.5 µM | remaining binding | 91% |
| C#Cc1cc(-c2cc(Nc3nc(N[C@@H](C)c4ccc(F)cn4)ncc3Cl)n[nH]2)ccc1C=O | enzyme activity, inhibitor | 0.2 µM | inhibition | 4.04% |
| CO[C@@H]1[C@H](N(C)C(=O)c2ccccc2)C[C@H]2O[C@]1(C)n1c3ccccc3c3c4c(c5c6ccccc6n2c5c31)C(=O)NC4 | enzyme activity, inhibitor | 1 µM | inhibition | 0% |
| Cc1cc(O)c(-c2ccc([C@@H](C)CN(C)C)cc2)c2c1[nH]c(=O)c1sccc12 | enzyme activity, inhibitor | 0.1 µM | inhibition | -7.51% |
| CN1CCN(C(=O)c2ccc(NC(=O)Nc3ccc(N(C)c4ccnc(Nc5ccc(CS(C)(=O)=O)cc5)n4)cc3)cc2)CC1 | binding | 1 µM | remaining binding | 100% |
